Experimental data reported in ChEMBL document CHEMBL3407418, “Fragment-based drug discovery of 2-thiazolidinones as BRD4 inhibitors: 2. Structure-based optimization” (J Med Chem, 2015).
pIC50: −log10 of the molar value.

Legend:
[1] = Stability in human liver microsomes assessed as clearance at 1 uM pre-incubated for 5 mins followed by NADPH addition and measured after 5 to 30 mins post NADPH addition by LC/MS/MS method; format: ADME; conditions: read-out: CLH
Procedure, shortened: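 Human liver microsomes (0.5 mg/mL) preincubated with 1 µM compound for 5 min at 37 °C in 0.1 M phosphate pH 7.4 with 1 mmol EDTA and 5 mmol MgCl2. Started with 1 mmol NADPH; sampled at 0, 5, 10 and 30 min. Quenched with equal volume of cold acetonitrile, vortexed, and centrifuged at 10,000 × g.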

MV4-11 = test: Growth inhibition of human MV4-11 cells after 72 hrs by CellTiter-Glo luminescent cell viability assay; conditions: MV4-11, 72 h
[2] = biological target: Histone acetyltransferase p300 (Homo sapiens) (UniProt Q09472); test: Binding affinity to EP300 (unknown origin) assessed as increase in protein melting temperature at 50 umol by real-time PCR system based thermal shift assay
Procedure, shortened: (§1)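 Bromodomain proteins in 10 mmol HEPES pH 7.5, 500 mmol NaCl at 75 μg/mL final; compound at 50 µmol final; SYPRO Orange probe at 1:1000. Four replicates per protein mixture. Melt curve read on a real-time PCR instrument, heating 25 °C to 99 °C at 1 °C/min under continuous fluorescence reading; binding taken as the rise in protein melting temperature.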

CYP2C19 = CYP2C19 (Homo sapiens, UniProt P33261); test: Inhibition of CYP2C19 in human liver microsomes at 10 uM using mephenytoin substrate preincubated for 5 mins before NADPH addition and measured after 20 mins post NADPH addition; format: ADME; conditions: probe mephenytoin
Procedure, shortened: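 Human liver microsomes 0.2 mg/mL, 1 mmol NADPH, 100 mmol phosphate pH 7.4, probe cocktail (10 μM midazolam, 100 μM testosterone, 10 μM dextromethorphan, 20 μM diclofenac, 100 μM phenacetin, 100 μM mephenytoin), test compound 10 μM or PBS; organic solvent <1%. 5 min preincubation at 37 °C, NADPH-generating system start, 20 min reaction; inhibition from metabolite formation relative to PBS.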

[3] = biological target: Bromodomain-containing protein 2 (Homo sapiens) (UniProt P25440); test: Binding affinity to BRD2(1) (unknown origin) assessed as increase in protein melting temperature at 50 umol by real-time PCR system based thermal shift assay; procedure, shortened: as §1
HT-29 = test: Growth inhibition of human HT-29 cells after 72 hrs by SRB assay; format: functional, cell-based; conditions: HT-29, 72 h
Procedure, shortened: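 HT-29 cells are grown in McCoy's 5A with 10% FBS at 37 °C, 5% CO2. DMSO stocks (0.01 mol/L) are diluted in normal saline just before use. Cells are treated in triplicate with gradient concentrations for 72 h at 37 °C.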

[4] = biological target: Bromodomain-containing protein 4 (Homo sapiens, UniProt O60885)
[5] = biological target: T1, ATPase family AAA domain-containing protein 2 (Homo sapiens) (UniProt Q6PL18); test: Binding affinity to ATAD2 (unknown origin) assessed as increase in protein melting temperature at 50 umol by real-time PCR system based thermal shift assay; procedure, shortened: as §1
T1 sequence (whole entry): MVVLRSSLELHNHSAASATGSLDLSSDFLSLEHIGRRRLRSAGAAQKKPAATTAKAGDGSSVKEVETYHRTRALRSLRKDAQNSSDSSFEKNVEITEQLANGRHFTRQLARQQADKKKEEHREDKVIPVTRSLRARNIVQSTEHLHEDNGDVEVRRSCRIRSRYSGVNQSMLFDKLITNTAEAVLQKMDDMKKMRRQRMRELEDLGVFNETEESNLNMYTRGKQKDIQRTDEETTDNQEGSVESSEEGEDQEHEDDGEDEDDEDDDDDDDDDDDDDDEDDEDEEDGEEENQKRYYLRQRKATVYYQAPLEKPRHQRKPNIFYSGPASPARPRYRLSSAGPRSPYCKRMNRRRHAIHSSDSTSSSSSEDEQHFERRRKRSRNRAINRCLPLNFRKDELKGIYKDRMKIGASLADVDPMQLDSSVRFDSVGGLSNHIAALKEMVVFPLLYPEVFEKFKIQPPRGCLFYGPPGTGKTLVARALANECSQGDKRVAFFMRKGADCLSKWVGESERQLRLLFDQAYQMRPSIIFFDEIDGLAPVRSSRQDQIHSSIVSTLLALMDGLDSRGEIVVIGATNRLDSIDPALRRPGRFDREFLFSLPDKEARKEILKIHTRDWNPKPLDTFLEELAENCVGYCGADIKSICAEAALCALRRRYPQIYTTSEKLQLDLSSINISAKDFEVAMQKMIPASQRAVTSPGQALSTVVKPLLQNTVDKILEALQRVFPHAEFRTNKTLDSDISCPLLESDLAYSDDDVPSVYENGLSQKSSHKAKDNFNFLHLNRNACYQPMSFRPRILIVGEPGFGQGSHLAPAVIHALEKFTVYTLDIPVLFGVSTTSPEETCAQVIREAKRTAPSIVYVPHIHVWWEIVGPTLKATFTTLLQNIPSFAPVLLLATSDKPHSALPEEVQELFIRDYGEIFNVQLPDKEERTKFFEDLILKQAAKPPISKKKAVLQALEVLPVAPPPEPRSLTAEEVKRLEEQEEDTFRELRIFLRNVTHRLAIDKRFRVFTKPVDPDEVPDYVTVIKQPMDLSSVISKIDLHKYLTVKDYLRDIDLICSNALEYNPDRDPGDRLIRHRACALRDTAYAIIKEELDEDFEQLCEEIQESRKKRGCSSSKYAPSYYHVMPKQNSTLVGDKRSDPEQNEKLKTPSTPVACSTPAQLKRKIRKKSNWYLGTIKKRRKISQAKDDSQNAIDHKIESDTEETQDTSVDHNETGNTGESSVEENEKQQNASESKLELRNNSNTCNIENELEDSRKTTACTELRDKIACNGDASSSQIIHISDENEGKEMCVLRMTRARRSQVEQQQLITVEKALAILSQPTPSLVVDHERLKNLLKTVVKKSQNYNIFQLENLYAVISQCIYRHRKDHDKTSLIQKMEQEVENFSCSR

CYP3A4 = CYP3A4 (Homo sapiens, UniProt P08684); test: Inhibition of CYP3A4 in human liver microsomes at 10 uM preincubated for 5 mins before NADPH addition and measured after 20 mins post NADPH addition; format: ADME
Chain of CYP3A4 (P08684 whole entry): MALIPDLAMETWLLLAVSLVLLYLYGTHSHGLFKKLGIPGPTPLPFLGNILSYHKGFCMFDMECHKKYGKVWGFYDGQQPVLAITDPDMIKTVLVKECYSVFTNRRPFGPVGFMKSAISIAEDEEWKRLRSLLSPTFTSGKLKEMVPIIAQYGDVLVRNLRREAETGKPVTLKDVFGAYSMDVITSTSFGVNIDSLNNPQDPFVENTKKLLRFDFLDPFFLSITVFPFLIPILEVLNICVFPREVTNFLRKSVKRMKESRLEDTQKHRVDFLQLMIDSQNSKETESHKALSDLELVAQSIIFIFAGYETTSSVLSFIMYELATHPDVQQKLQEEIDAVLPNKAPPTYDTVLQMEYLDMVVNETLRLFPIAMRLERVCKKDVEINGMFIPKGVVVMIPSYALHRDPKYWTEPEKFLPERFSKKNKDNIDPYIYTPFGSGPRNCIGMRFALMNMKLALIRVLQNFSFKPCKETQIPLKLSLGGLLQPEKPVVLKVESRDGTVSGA

Chain of Bromodomain-containing protein 2 (Homo sapiens) (P25440 whole entry, looked up): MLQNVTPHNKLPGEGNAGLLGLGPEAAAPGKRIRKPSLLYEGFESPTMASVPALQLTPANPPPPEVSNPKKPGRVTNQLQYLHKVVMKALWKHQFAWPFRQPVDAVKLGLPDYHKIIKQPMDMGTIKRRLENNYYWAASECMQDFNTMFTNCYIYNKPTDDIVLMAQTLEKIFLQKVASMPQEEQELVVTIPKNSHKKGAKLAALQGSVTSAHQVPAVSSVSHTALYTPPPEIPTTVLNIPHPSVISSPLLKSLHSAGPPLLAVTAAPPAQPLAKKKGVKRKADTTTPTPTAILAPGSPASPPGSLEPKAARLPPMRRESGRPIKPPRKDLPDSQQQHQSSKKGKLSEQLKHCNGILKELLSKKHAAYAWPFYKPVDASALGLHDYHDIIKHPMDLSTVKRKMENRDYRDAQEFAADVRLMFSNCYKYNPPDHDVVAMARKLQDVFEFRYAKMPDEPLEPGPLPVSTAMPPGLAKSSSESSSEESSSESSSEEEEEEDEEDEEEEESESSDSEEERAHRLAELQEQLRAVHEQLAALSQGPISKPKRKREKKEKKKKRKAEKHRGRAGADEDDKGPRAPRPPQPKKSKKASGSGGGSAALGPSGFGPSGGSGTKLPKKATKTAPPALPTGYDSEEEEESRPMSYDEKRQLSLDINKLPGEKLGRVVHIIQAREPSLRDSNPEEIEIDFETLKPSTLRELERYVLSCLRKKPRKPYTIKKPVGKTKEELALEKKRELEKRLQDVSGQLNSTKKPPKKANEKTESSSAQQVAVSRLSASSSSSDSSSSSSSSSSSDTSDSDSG
Chain of CYP2C19 (P33261 whole entry): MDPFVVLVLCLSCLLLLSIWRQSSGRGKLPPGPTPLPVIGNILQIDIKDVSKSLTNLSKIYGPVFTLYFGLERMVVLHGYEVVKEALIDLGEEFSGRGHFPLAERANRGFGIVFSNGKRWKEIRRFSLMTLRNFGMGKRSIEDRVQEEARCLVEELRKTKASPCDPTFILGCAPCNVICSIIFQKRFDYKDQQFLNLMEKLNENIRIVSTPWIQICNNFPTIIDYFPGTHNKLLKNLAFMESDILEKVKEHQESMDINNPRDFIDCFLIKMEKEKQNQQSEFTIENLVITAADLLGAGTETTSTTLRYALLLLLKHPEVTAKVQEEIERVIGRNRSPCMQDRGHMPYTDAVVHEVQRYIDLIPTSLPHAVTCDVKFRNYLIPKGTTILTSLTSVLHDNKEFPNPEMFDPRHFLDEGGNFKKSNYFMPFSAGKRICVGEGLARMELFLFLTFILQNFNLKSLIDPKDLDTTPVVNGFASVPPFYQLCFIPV
Chain of Histone acetyltransferase p300 (Homo sapiens) (Q09472 whole entry): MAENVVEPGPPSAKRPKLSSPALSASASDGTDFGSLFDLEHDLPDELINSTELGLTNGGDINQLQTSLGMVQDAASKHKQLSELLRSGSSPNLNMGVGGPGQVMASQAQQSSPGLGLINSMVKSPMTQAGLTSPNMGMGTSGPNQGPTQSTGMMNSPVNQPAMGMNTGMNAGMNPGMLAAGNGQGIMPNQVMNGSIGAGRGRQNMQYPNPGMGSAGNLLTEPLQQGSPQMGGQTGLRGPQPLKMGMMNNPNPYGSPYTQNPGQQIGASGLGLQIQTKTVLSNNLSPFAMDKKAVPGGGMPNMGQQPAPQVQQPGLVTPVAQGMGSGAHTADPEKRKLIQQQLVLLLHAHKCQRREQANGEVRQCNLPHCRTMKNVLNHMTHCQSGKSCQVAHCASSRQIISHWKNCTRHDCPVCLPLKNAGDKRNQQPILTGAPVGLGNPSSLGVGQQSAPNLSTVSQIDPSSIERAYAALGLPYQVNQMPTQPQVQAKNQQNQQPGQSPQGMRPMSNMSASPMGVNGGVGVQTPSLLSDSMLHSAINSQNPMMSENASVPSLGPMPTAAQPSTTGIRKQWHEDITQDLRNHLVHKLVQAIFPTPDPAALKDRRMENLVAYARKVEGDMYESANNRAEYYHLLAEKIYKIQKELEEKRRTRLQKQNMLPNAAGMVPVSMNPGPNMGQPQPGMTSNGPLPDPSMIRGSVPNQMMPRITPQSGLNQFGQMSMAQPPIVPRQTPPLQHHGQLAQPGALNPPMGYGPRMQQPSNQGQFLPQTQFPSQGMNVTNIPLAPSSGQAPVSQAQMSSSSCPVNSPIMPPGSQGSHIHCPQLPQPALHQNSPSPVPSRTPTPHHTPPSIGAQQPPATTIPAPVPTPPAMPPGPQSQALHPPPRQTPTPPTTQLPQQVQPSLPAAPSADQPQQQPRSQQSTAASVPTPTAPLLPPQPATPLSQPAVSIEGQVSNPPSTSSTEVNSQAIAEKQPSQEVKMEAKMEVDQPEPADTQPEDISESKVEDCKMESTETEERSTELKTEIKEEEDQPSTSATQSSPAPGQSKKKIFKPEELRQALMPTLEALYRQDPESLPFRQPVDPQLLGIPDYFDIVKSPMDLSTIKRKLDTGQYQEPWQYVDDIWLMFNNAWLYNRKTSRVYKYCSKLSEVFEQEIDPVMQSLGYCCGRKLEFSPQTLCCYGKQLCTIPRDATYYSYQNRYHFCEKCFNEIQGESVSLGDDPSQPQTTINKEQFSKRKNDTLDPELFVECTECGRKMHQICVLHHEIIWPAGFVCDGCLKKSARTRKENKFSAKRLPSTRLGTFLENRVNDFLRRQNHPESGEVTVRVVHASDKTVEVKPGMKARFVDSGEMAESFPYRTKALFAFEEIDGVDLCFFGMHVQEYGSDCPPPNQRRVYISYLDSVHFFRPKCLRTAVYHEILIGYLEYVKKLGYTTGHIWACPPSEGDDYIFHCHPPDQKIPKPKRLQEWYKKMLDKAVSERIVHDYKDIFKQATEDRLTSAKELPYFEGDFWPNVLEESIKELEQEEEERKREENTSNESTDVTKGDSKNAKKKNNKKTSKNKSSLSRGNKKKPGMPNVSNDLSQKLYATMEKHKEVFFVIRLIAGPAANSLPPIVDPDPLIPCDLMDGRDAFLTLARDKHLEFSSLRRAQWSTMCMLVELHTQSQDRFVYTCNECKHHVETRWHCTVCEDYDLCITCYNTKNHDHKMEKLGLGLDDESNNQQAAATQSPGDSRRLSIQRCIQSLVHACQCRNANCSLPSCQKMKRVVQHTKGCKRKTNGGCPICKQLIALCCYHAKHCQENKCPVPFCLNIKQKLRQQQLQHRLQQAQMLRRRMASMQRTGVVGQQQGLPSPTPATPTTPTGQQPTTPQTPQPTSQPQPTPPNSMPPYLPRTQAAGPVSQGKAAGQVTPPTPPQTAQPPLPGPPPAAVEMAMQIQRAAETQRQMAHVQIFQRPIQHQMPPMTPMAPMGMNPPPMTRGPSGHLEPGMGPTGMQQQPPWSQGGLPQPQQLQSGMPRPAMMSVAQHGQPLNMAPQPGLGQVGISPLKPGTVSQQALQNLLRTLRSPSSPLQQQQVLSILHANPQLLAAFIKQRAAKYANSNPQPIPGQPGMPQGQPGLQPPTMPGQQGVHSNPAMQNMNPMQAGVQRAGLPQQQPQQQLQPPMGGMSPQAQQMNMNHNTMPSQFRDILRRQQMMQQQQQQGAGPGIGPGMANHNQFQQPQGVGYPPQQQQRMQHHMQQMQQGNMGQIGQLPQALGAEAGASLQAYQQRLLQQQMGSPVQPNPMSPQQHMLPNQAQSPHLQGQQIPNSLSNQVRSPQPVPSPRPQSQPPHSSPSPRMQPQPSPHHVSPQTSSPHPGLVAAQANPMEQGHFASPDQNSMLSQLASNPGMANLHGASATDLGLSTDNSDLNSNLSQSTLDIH

microsomal CLint at 1 µM [1] [µL/min/mg]	pIC50 (MV4-11)	ΔTm [2] [°C]	inhibition at 20 min, 10 µM (CYP2C19) [%]	ΔTm [3] [°C]	pIC50 (HT-29)	ΔTm [4] [°C]	ΔTm [5] [°C]	inhibition at 20 min, 10 µM (CYP3A4) [%]	Compound
74	6.64	-0.54	32	5.63	5.24	8.48	3.55	21	O=C(Nc1cc(-c2csc(=O)[nH]2)cc(S(=O)(=O)NC2CCCC2)c1)C1CC1
20	6.54	-0.08	57	4.06	5.48	7.76	3.28	82	Nc1ccc(-c2csc(=O)[nH]2)cc1S(=O)(=O)NC1CCCC1
84	6.85	-1.01	28	5.92	5.26	9.22	3.42	53	Cc1c(Br)cc(-c2csc(=O)[nH]2)cc1S(=O)(=O)NC1CCCC1
128	6.34	-0.17	45	3.47	5.40	6.3	1.44	68	Cc1ccc(-c2csc(=O)[nH]2)cc1S(=O)(=O)NC1CCCC1
66	6.74	0.19	3	5.04	6.07	7.25	2.7	46	Cc1c(N)cc(-c2csc(=O)[nH]2)cc1S(=O)(=O)NC1CCCC1
56	6.26	0.49	26	2.82	5.41	5.19	1.36	30	COc1ccc(-c2csc(=O)[nH]2)cc1S(=O)(=O)NC1CCCC1
